Measurements: ChEMBL document CHEMBL1150564, “Isoterchebulin and 4,6-O-isoterchebuloyl-D-glucose, novel hydrolyzable tannins from Terminalia macroptera” (J Nat Prod, 2001)
In brackets after ≈: the same amount, converted by molar mass. Activity calls are given as the source filed them. The calls are words filed in the database; no cut-off is given here.

Key:
[1] = tested on: Bacillus subtilis; assay: Antibacterial activity against Bacillus subtilis by microdilution assay; format: functional
Summary of the method: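 Broth microdilution against B. subtilis, samples serially twofold diluted from a 1024 µg/mL start, two replicates per concentration. MIC recorded. Cefotaxim served as positive control. Afterwards, bacteria treated at the MIC were replated on drug-free HNB agar to tell bacteriostatic from bactericidal action.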

[2] = tested on: 5637; assay: Cytotoxicity against human 5637 cells; format: functional; conditions: read-out: LC50 (the source's name)
[3] = tested on: Pseudomonas fluorescens; assay: Antibacterial activity against Pseudomonas fluorescens at 1024 ug/ml; format: functional, organism-based
Summary of the method: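 Broth microdilution against P. fluorescens, samples serially twofold diluted from a top concentration of 1024 µg/mL, two replicates per concentration. Cefotaxim served as positive control.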

[4] = Toxicity against Oreochromis mossambicus assessed as mortality at 50 ug/ml; format: organism-based; conditions: in vivo, read-out: Activity
Summary of the method: (§1)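 Tilapia (Oreochromis mossambicus) exposed to the compound in water at 50 or 75 µg/mL. Read-out is percent fish mortality.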

[5] = tested on: Caenorhabditis elegans; assay: Nematicidal activity against Caenorhabditis elegans at 100 ug/ml; format: functional, organism-based
Summary of the method: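 Caenorhabditis elegans exposed to compound at 50 and 100 µg/mL (n = 60, two replicates per concentration). Scored by increase in worm number and worm movement, graded on a + scale. Pyrantel embonate at 50 µg/mL served as positive control.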

[6] = Toxicity against Oreochromis mossambicus assessed as mortality at 75 ug/ml; format: organism-based; conditions: in vivo, read-out: Activity; summary of the method: as §1
[7] = tested on: Biomphalaria glabrata; assay: Molluscicidal activity against Biomphalaria glabrata; format: functional

| SMILES | MIC [1] | Activity [3] | also measured |
| --- | --- | --- | --- |
| [H][C@@]12COC(=O)c3cc(O)c(O)c(O)c3Oc3c(O)cc4c(=O)oc5c(O)c(O)c(c6c(=O)oc3c4c56)-c3c(cc(O)c(O)c3O)C(=O)O[C@@]1([H])[C@H](O)[C@@H](O)C(O)O2 (stereo partly drawn) | 8 mg/L (≈ 10.2 µM) | – | – |
| O=C1O[C@H]2[C@H](O)[C@@H](CO)OC(O)[C@@H]2OC(=O)c2cc(O)c(O)c(O)c2-c2c1cc(O)c(O)c2O (stereo partly drawn) | – | inactive | CC50 [2]: 84.7 µM; Activity [1]: inactive |
| O=C(O[C@H]1C(O)O[C@@H]2COC(=O)c3cc(O)c(O)c(O)c3-c3c(O)c(O)c4oc(=O)c5c(c(O)c(O)c6oc(=O)c3c4c65)-c3c(cc(O)c(O)c3O)C(=O)O[C@H]2[C@@H]1O)c1cc(O)c(O)c(O)c1 (stereo partly drawn) | 8 mg/L (≈ 8.56 µM) | inactive | – |
| O=C1OC[C@H]2OC(O)[C@H](O)[C@@H](O)[C@@H]2OC(=O)c2cc(O)c(O)c(O)c2-c2c(O)c(O)c3oc(=O)c4cc(O)c(c5oc(=O)c2c3c54)Oc2c1cc(O)c(O)c2O (stereo partly drawn) | – | inactive | – |
| CO/N=C(\C(=O)N[C@@H]1C(=O)N2C(C(=O)O)=C(COC(C)=O)CS[C@H]12)c1csc(N)n1 [CEFOTAXIME] | 2 mg/L (≈ 4.39 µM) | – | – |
| [H][C@@]12OC(=O)c3cc(O)c(O)c(O)c3-c3c(O)c(O)c4oc(=O)c5cc(O)c(c6oc(=O)c3c4c65)Oc3c(cc(O)c(O)c3O)C(=O)OC[C@@]1([H])OC(O)[C@]1([H])OC(=O)c3cc(O)c(O)c(O)c3-c3c(cc(O)c(O)c3O)C(=O)O[C@@]21[H] (stereo partly drawn) [ISOTERCHEBULIN] | 8 mg/L (≈ 7.38 µM) | inactive | mortality at 50 ug/ml [4]: 10%; Activity [5]: Active; mortality at 75 ug/ml [6]: 10%; LC100 [7]: 60 µg/mL |
| O=C1O[C@H]([C@@H]2OC(=O)c3cc(O)c(O)c(O)c3-c3c(O)c(O)c4oc(=O)c5c(c(O)c(O)c6oc(=O)c3c4c65)-c3c(cc(O)c(O)c3O)C(=O)OC[C@H]2O)[C@@H]2OC(=O)c3c(c(O)c(O)c(O)c3[C@H]2O)-c2c1cc(O)c(O)c2O [PUNICACORTEIN C] | 16 mg/L (≈ 14.8 µM) | inactive | CC50 [2]: 41.4 µM |
| O=C1O[C@@H]2[C@@H](OC(=O)c3cc(O)c(O)c(O)c3-c3c1cc(O)c(O)c3O)[C@H](O)O[C@@H]1COC(=O)c3cc(O)c(O)c(O)c3-c3c(O)c(O)c4oc(=O)c5c(c(O)c(O)c6oc(=O)c3c4c65)-c3c(cc(O)c(O)c3O)C(=O)O[C@@H]21 [PUNICALAGIN] | 32 mg/L (≈ 29.5 µM) | inactive | – |
| O=C(OC[C@H]1OC(O)[C@@H]2OC(=O)c3cc(O)c(O)c(O)c3-c3c(cc(O)c(O)c3O)C(=O)O[C@H]2[C@@H]1OC(=O)c1cc(O)c(O)c(O)c1-c1c(O)c(O)c2oc(=O)c3cc(O)c(O)c4oc(=O)c1c2c43)c1cc(O)c(O)c(O)c1 (stereo partly drawn) [TERFLAVIN A] | 64 mg/L (≈ 58.9 µM) | inactive | – |
| O=C(OC[C@H]1OC(O)[C@H](O)[C@@H](O)[C@@H]1OC(=O)c1cc(O)c(O)c(O)c1-c1c(O)c(O)c2oc(=O)c3cc(O)c(O)c4oc(=O)c1c2c43)c1cc(O)c(O)c(O)c1 (stereo partly drawn) [TERFLAVIN B] | 64 mg/L (≈ 81.6 µM) | inactive | – |
